# Source: ChEMBL document CHEMBL2311307, “Polymethoxyflavones as agents that prevent formation of cataract: nobiletin congeners show potent growth inhibitory effects in human lens epithelial cells” (Bioorg Med Chem Lett, 2013)
# Calls of active or inactive are those of the source. The rule behind the calls is not given here.
# Tests used:
# [1] = Growth inhibition of human SRA 01/04 cells at 32 uM after 4 days by Alamar blue assay; type: functional; settings: 96 h, read-out: GI
# In short: (§1)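 SRA01/04 human lens epithelial cells grown in DMEM with 20% heat-inactivated FBS plus penicillin/streptomycin/neomycin, 37 °C, 5% CO₂. Seeded at 3 × 10³ cells/well and treated in DMEM with varied flavonoid concentrations for up to 4 days. Alamar Blue added for the final 2 h, fluorescence read at ex 530/em 590 nm. Inhibition taken from the day 4 minus day 0 fluorescence change, treated versus control. n = 4, mean ± SD.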
# Homo sapiens [2] = species: Homo sapiens; assay: Growth inhibition of human SRA 01/04 cells assessed as reduction in PCNA expression at 64 uM after 4 days by Western blot analysis; type: functional
# In short: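 SRA01/04 cells plated at 2 × 10⁵ cells/dish, then harvested and lysed in RIPA buffer (pH 7.5 Tris–HCl, with orthovanadate, PMSF and protease inhibitors). 7 µg protein run on 12.5% SDS-PAGE and transferred to PVDF. Probed overnight at 4 °C with mouse anti-PCNA or anti-β-actin, then alkaline phosphatase secondary for 1 h at room temperature. Bands developed with BCIP/NBT.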
# [3] = Growth inhibition of human SRA 01/04 cells at 64 uM after 4 days by Alamar blue assay; type: functional; settings: 96 h, read-out: GI; in short: as §1
# Homo sapiens [4] = species: Homo sapiens; assay: Growth inhibition of human SRA 01/04 cells after 4 days by Alamar blue assay; type: functional; in short: as §1
# [5] = […] human SRA 01/04 cells assessed as inhibition of PMA-induced proMMP9 expression after 24 hrs by gelatin zymographic analysis; type: functional, cell-based
SMILES,inhibition of growth at 32 µM [1] [%],further results
COc1c(OC)c(O)c2c(=O)cc(-c3ccc(O)cc3)oc2c1OC [XANTHOMICROL],42.3,–
COc1ccc(-c2cc(=O)c3c(O)c(OC)c(OC)c(OC)c3o2)cc1OC [5-DEMETHYLNOBILETIN],17.2,–
COc1c(OC)c(OC)c2c(=O)cc(-c3cccc(O)c3)oc2c1OC,18.3,–
COc1ccccc1-c1cc(=O)c2c(OC)c(OC)c(OC)c(OC)c2o1,23.3,–
COc1cccc(-c2cc(=O)c3c(OC)c(OC)c(OC)c(OC)c3o2)c1,42,–
COc1ccc(-c2cc(=O)c3c(OC)c(OC)c(OC)c(OC)c3o2)cc1OC [NOBILETIN],47.4,growth inhibition (GI) (Homo sapiens [2]): Active; inhibition of growth at 64 µM [3]: 80%; growth inhibition (GI) (Homo sapiens [4]): Dose-dependent effect
COc1ccc(-c2cc(=O)c3c(OC)c(OC)c(OC)c(OC)c3o2)cc1 [TANGERETIN],75.9,–
COc1c(OC)c(OC)c2c(=O)cc(-c3ccc(O)cc3)oc2c1OC,32,–
COc1cc(OC)cc(-c2cc(=O)c3c(OC)c(OC)c(OC)c(OC)c3o2)c1,59.9,–
COc1c(OC)c(OC)c2c(=O)cc(-c3cc(O)cc(O)c3)oc2c1OC,11.5,–
COc1cc(-c2cc(=O)c3c(OC)c(OC)c(OC)c(OC)c3o2)ccc1O,30.7,–
COc1c(OC)c(OC)c2c(=O)cc(-c3ccccc3O)oc2c1OC,4.2,–
COc1c(OC)c(OC)c2c(=O)cc(-c3c(O)cccc3O)oc2c1OC,5.1,IC50 [5]: 55 µM
COc1c(OC)c(O)c2c(=O)cc(-c3ccccc3O)oc2c1OC,30.7,IC50 [5]: > 64 µM
COc1cccc(OC)c1-c1cc(=O)c2c(OC)c(OC)c(OC)c(OC)c2o1,75.9,IC50 [5]: > 64 µM
COc1cc(-c2cc(=O)c3c(O)c(OC)c(OC)c(OC)c3o2)ccc1O,64.1,–
COc1c(OC)c(OC)c2c(=O)cc(-c3ccc(O)c(O)c3)oc2c1OC,26.5,–
